Test results taken from ChEMBL document CHEMBL4000255, “Discovery and Assessment of Atropisomers of (±)-Lesinurad” (ACS Med Chem Lett, 2017).
Several values for one entry are separate records, joined by “and”; a condition that tells them apart may be missing. Equal entries are not always repeated.

Experiments:
CYP2C9 [1] = molecular target: T1, CYP2C9 (Homo sapiens, UniProt P11712); assay: Drug metabolism in human liver microsomes assessed as CYP2C9-mediated metabolism by measuring compound half life at 10 pmol/ml preincubated for 10 mins followed by NADPH addition measured after 10 mins by LC-MS/MS analysis; assay type: ADME
T1 sequence (P11712 whole entry): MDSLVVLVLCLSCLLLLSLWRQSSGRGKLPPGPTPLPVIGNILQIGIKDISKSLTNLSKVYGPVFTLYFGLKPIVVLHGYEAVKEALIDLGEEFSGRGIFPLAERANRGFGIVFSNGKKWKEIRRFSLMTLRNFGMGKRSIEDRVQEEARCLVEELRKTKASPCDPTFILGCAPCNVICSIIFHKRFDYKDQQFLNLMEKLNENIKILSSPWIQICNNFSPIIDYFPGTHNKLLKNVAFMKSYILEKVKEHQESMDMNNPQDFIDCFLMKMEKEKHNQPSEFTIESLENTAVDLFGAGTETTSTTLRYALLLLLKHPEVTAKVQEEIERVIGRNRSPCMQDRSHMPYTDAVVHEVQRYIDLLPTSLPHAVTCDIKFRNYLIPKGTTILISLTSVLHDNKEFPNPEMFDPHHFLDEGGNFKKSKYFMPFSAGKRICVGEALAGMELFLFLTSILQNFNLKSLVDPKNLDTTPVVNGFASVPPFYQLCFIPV

Cytochrome P450 2C9 [2] = molecular target: T2, Cytochrome P450 2C9 (Homo sapiens, UniProt P11712); assay: Drug metabolism in human liver microsomes assessed as CYP2C9-mediated metabolism by measuring compound intrinsic clearance at 10 pmol/ml preincubated for 10 mins followed by NADPH addition measured after 10 mins by LC-MS/MS analysis; assay type: ADME
T2 sequence (P11712 whole entry): as above

CYP2C9 [3] = molecular target: T1, CYP2C9; assay: Drug metabolism in human liver microsomes assessed as CYP2C9-mediated metabolism by measuring parent compound remaining at 10 pmol/ml after 60 mins in presence of NADPH by LC-MS/MS analysis; assay type: ADME; settings: read-out: Stability
CYP2C9 [4] = molecular target: T1, CYP2C9; assay: Drug metabolism in human liver microsomes assessed as CYP2C9-mediated metabolism by measuring parent compound remaining at 10 pmol/ml after 60 mins in absence of NADPH by LC-MS/MS analysis; assay type: ADME; settings: read-out: Stability
[5] = molecular target: Voltage-gated inwardly rectifying potassium channel KCNH2 (Homo sapiens, UniProt Q12809); assay: Inhibition of human ERG
Voltage-gated inwardly rectifying potassium channel KCNH2, sequence (Q12809 whole entry): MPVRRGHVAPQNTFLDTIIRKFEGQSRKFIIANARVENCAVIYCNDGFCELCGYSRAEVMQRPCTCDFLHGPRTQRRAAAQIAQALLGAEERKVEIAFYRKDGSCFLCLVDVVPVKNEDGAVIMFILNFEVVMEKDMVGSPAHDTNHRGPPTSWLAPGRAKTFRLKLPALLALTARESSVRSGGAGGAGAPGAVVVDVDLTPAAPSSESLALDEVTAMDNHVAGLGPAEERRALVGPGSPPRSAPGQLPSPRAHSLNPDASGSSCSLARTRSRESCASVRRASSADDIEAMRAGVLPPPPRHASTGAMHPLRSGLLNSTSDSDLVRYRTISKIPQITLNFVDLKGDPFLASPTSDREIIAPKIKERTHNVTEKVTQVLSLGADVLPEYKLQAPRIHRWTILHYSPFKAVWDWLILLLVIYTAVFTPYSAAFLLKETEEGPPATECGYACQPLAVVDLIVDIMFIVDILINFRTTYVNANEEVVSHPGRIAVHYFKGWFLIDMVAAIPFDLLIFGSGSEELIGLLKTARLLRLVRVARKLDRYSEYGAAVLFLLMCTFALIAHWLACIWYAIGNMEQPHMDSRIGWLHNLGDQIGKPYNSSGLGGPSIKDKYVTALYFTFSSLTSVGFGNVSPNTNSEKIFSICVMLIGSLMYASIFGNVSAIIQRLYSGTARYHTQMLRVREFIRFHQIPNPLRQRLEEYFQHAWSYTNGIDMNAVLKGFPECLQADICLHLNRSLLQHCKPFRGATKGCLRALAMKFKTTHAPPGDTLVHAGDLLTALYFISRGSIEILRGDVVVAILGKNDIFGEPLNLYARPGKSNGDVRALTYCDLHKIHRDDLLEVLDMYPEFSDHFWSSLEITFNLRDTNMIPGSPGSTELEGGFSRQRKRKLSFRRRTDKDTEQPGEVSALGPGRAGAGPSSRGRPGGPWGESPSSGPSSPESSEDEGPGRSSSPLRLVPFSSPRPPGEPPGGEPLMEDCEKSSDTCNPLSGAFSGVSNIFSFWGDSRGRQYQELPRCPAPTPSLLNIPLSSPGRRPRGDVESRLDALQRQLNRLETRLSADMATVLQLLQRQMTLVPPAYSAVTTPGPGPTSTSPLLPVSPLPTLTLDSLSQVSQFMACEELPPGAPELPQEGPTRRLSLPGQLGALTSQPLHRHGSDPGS

Cytochrome P450 2D6 = Cytochrome P450 2D6 (Homo sapiens, UniProt P10635); assay: Inhibition of CYP2D6 (unknown origin); assay type: ADME
Cytochrome P450 2D6, sequence (P10635 whole entry): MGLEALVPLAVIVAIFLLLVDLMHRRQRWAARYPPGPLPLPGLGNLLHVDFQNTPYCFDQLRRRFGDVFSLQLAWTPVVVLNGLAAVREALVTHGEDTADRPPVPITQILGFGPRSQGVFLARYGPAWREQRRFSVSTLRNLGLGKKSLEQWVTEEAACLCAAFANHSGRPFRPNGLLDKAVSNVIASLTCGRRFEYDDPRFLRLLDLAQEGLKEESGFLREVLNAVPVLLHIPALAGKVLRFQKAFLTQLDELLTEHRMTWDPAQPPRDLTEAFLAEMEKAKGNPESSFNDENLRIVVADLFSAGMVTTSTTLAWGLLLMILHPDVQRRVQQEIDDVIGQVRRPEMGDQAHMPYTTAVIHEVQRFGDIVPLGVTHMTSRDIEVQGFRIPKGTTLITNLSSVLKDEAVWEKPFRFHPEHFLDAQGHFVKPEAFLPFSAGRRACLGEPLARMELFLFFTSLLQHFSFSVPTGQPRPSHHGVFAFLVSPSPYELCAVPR

Cytochrome P450 2C9 [6] = molecular target: T2, Cytochrome P450 2C9; assay: Inhibition of CYP2C9 (unknown origin); assay type: ADME
Cytochrome P450 3A4 = Cytochrome P450 3A4 (Homo sapiens, UniProt P08684); assay: Inhibition of CYP3A4 (unknown origin); assay type: ADME
Cytochrome P450 3A4, sequence (P08684 whole entry): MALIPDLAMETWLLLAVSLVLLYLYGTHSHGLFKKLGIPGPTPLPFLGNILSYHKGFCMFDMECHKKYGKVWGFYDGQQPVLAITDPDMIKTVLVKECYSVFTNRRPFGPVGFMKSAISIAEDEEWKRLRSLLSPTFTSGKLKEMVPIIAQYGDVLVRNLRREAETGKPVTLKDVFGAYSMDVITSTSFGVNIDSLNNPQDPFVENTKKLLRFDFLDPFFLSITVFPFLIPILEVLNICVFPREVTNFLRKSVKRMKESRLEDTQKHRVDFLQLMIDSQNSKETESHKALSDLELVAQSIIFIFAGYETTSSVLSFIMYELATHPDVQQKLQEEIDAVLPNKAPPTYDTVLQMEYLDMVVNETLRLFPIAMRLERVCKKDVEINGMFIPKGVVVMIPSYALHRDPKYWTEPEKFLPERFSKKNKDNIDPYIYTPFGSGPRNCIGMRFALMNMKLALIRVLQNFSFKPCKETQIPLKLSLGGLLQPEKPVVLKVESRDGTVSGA

Cytochrome P450 2C19 = Cytochrome P450 2C19 (Homo sapiens, UniProt P33261); assay: Inhibition of CYP2C19 (unknown origin); assay type: ADME
Cytochrome P450 2C19, sequence (P33261 whole entry): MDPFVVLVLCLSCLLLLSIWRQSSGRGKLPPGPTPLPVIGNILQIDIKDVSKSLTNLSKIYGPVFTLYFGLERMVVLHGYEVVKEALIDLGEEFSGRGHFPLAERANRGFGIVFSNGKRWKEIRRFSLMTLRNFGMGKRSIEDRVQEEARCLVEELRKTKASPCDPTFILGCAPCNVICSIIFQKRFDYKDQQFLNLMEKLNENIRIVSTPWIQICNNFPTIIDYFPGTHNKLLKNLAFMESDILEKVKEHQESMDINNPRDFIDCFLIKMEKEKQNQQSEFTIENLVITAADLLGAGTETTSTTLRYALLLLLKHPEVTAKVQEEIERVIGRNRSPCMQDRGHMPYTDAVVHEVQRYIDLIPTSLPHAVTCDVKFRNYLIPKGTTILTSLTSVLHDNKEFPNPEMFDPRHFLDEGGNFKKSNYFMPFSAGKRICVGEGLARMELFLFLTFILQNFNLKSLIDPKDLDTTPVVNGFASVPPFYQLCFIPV

Cytochrome P450 1A2 = molecular target: T3, Cytochrome P450 1A2 (Homo sapiens, UniProt P05177); assay: Inhibition of CYP1A2 (unknown origin); assay type: ADME
T3 sequence (P05177 whole entry): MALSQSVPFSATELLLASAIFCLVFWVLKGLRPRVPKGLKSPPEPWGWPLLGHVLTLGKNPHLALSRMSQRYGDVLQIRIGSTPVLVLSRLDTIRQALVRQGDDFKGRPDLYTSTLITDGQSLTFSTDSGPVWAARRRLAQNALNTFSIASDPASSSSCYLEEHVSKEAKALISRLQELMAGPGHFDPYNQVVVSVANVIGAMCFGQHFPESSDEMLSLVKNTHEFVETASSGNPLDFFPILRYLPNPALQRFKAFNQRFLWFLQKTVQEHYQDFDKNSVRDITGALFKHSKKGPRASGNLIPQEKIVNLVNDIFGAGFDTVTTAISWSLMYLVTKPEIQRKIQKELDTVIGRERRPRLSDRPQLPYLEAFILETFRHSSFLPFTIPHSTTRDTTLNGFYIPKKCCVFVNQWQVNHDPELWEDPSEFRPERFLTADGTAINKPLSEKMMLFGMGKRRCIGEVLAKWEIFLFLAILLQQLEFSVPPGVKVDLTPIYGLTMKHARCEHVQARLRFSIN

[7] = Stability of the compound in solid state assessed as compound purity after 80 days; assay type: physicochemical; settings: 1920 h
[8] = Stability of the compound in solid state assessed as racemization after 80 days; assay type: physicochemical; settings: 1920 h
[9] = Stability of the compound in ethanol at 37 degC for 4 days; assay type: physicochemical; settings: 96 h
[10] = Stability of the compound in DMSO at 80 degC for 4 days; assay type: physicochemical; settings: 96 h
Plasma [11] = assay: Stability in human plasma at 37 degC up to 2 hrs; assay type: ADME, cell-free
Plasma [12] = assay: Stability in Sprague-Dawley rat plasma at 37 degC up to 2 hrs; assay type: ADME, cell-free
[13] = Apparent permeability from apical to basolateral side in MDCK cells expressing MDR1; assay type: ADME, cell-based, Canis lupus familiaris; settings: dog
[14] = Apparent permeability from basolateral to apical side in MDCK cells expressing MDR1; assay type: ADME, cell-based, Canis lupus familiaris; settings: dog
Plasma [15] = assay: Drug metabolism in Sprague-Dawley rat plasma assessed as (+)-Lesinurad formation at 2 mg/kg, iv administered as single bolus dose by LC-MS/MS analysis; assay type: ADME, organism-based; settings: in vivo
Plasma [16] = assay: Drug metabolism in Sprague-Dawley rat plasma assessed as (+)-Lesinurad formation at 10 mg/kg, po administered as single dose via gavage by LC-MS/MS analysis; assay type: ADME, organism-based; settings: in vivo
Plasma [17] = assay: Drug metabolism in Sprague-Dawley rat plasma assessed as (-)-Lesinurad formation at 2 mg/kg, iv administered as single bolus dose by LC-MS/MS analysis; assay type: ADME, organism-based; settings: in vivo
Plasma [18] = assay: Drug metabolism in Sprague-Dawley rat plasma assessed as (-)-Lesinurad formation at 10 mg/kg, po administered as single dose via gavage by LC-MS/MS analysis; assay type: ADME, organism-based; settings: in vivo
[19] = Drug metabolism in cynomolgus monkey assessed as (-)-Lesinurad level in urine at 2 mg/kg, iv administered as single bolus dose measured at 24 hrs post dose by LC-MS/MS analysis; assay type: ADME, organism-based, Macaca fascicularis; settings: in vivo
How it was run: (§1)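 Male cynomolgus monkeys received a single 2 mg/kg IV or 10 mg/kg PO dose. Plasma and urine were collected over time periods, and the two atropisomers were quantified separately. Urine values are the mean concentration over 0-24 h. Data are mean±SD, n=3.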

[20] = Drug metabolism in cynomolgus monkey assessed as (+)-Lesinurad level in urine at 2 mg/kg, iv administered as single bolus dose measured at 24 hrs post dose by LC-MS/MS analysis; assay type: ADME, organism-based, Macaca fascicularis; settings: in vivo, read-out: Drug metabolism; how it was run: as §1
[21] = Drug metabolism in cynomolgus monkey assessed as (-)-Lesinurad level in urine at 10 mg/kg, po administered as single dose via gavage measured at 24 hrs post dose by LC-MS/MS analysis; assay type: ADME, organism-based, Macaca fascicularis; settings: in vivo, read-out: Drug metabolism; how it was run: as §1
[22] = Drug metabolism in cynomolgus monkey assessed as (+)-Lesinurad level in urine at 10 mg/kg, po administered as single dose via gavage measured at 24 hrs post dose by LC-MS/MS analysis; assay type: ADME, organism-based, Macaca fascicularis; settings: in vivo, read-out: Drug metabolism; how it was run: as §1
[23] = Drug recovery in cynomolgus monkey urine at 10 mg/kg, po administered as single dose via gavage measured at 24 hrs post dose by LC-MS/MS analysis; assay type: ADME, organism-based, Macaca fascicularis; settings: read-out: Drug recovery; how it was run: as §1
[24] = Drug recovery in cynomolgus monkey urine at 2 mg/kg, iv administered as single bolus dose measured at 24 hrs post dose by LC-MS/MS analysis; assay type: ADME, organism-based, Macaca fascicularis; settings: read-out: Drug recovery; how it was run: as §1
[25] = (§2) AUC (0 to infinity) in cynomolgus monkey at 2 mg/kg, iv administered as single bolus dose by LC-MS/MS analysis; assay type: ADME, organism-based, Macaca fascicularis; design: dose 2 mg/kg, time infinity, route intravenous; settings: in vivo
Cynomolgus monkey [26] = assay: as §2; assay type: ADME, organism-based, Macaca fascicularis; design: dose 2 mg/kg, time infinity, route intravenous; settings: in vivo
[27] = Apparent plasma clearance in cynomolgus monkey at 2 mg/kg, iv administered as single bolus dose by LC-MS/MS analysis; assay type: ADME, organism-based, Macaca fascicularis; settings: read-out: CL(app); how it was run: as §1
[28] = Drug level in cynomolgus monkey urine at 2 mg/kg, iv administered as single bolus dose measured at 24 hrs post dose by LC-MS/MS analysis; assay type: ADME, organism-based, Macaca fascicularis; settings: read-out: Drug uptake; how it was run: as §1
Cynomolgus monkey [29] = assay: AUC (0 to infinity) in cynomolgus monkey at 10 mg/kg, po administered as single dose via gavage by LC-MS/MS analysis; assay type: ADME, organism-based, Macaca fascicularis; design: dose 10 mg/kg, route oral, time infinity; settings: in vivo
[30] = Drug level in cynomolgus monkey urine at 10 mg/kg, po administered as single dose via gavage measured at 24 hrs post dose by LC-MS/MS analysis; assay type: ADME, organism-based, Macaca fascicularis; settings: in vivo, read-out: Drug uptake; how it was run: as §1
CYP2C9 [31] = molecular target: T1, CYP2C9; assay: (§3) Drug metabolism in human liver microsomes assessed as CYP2C9-mediated metabolism by measuring compound half life at 250 pmol/ml preincubated for 10 mins followed by NADPH addition measured after 10 mins by LC-MS/MS analysis; assay type: ADME; settings: liver microsomes
Cytochrome P450 2C9 [32] = molecular target: T2, Cytochrome P450 2C9; assay: as §3; assay type: ADME; settings: microsomes, 10 min
Cytochrome P450 2C9 [33] = molecular target: T2, Cytochrome P450 2C9; assay: Drug metabolism in human liver microsomes assessed as CYP2C9-mediated metabolism by measuring compound intrinsic clearance at 250 pmol/ml preincubated for 10 mins followed by NADPH addition measured after 10 mins by LC-MS/MS analysis; assay type: ADME
CYP2C9 [34] = molecular target: T1, CYP2C9; assay: (§4) Drug metabolism in human liver microsomes assessed as CYP2C9-mediated metabolism by measuring parent compound remaining at 250 pmol/ml after 60 mins in presence of NADPH by LC-MS/MS analysis; assay type: ADME; settings: liver microsomes, read-out: Stability
Cytochrome P450 2C9 [35] = molecular target: T2, Cytochrome P450 2C9; assay: as §4; assay type: ADME; settings: microsomes, 1 h
CYP2C9 [36] = molecular target: T1, CYP2C9; assay: (§5) Drug metabolism in human liver microsomes assessed as CYP2C9-mediated metabolism by measuring parent compound remaining at 250 pmol/ml after 60 mins in absence of NADPH by LC-MS/MS analysis; assay type: ADME; settings: liver microsomes, read-out: Stability
Cytochrome P450 2C9 [37] = molecular target: T2, Cytochrome P450 2C9; assay: as §5; assay type: ADME; settings: microsomes, 1 h
Cytochrome P450 2C9 [38] = molecular target: T2, Cytochrome P450 2C9; assay: Drug metabolism in human liver microsomes assessed as CYP2C9-mediated mono-oxidative metabolite formation at 250 pmol/ml preincubated for 10 mins followed by NADPH addition measured after 10 mins by LC-MS/MS analysis; assay type: ADME; settings: 0.25 µM

`O=C(O)Cc1ccccc1Nc1c(Cl)cccc1Cl` [DICLOFENAC] showed a half-life at 10 pmol/ml (CYP2C9 [1]) of 0.205 h, a CLint (Cytochrome P450 2C9 [2]) of 5.6 µL/min/pmol and a remaining at 1 h, 10 pmol/ml (CYP2C9 [3]) of 3.3%. It also gave a remaining at 1 h, 10 pmol/ml (CYP2C9 [4]) of 112%.

For `O=C(O)CSc1nnc(Br)n1-c1ccc(C2CC2)c2ccccc12` [LESINURAD], the IC50 [5] was > 30 µM, the IC50 (Cytochrome P450 2D6) was 32.6 µM and 92.1 µM and > 100 µM and the IC50 (Cytochrome P450 2C9 [6]) was > 100 µM and 78.7 µM and 31.2 µM. The IC50 (Cytochrome P450 3A4) was 74.4 µM and 32.4 µM and 31 µM, the IC50 (Cytochrome P450 2C19) was 61.7 µM and 10.6 µM and 10.8 µM and the IC50 (Cytochrome P450 1A2) was 17.3 µM and 39.3 µM and 21.9 µM. For the same compound, the Stability [7] was “Stable”, the Stability [8] was “Stable” and the Stability [9] was “Stable”. For the same compound, the Stability [10] was “Stable”, the Stability (Plasma [11]) was “Stable” and the Stability (Plasma [12]) was “Stable”. For the same compound, the Papp A→B ([13]; MDCK-MDR1) was 1.34 ×10⁻⁶ cm/s, the Papp ([13]; mdck) was 1.29 ucm/s and 1.26 ucm/s and the Papp B→A ([14]; MDCK-MDR1) was 1.98 ×10⁻⁶ cm/s. For the same compound, the Papp ([14]; mdck) was 1.84 ucm/s and 1.62 ucm/s, the Drug metabolism (Plasma [15]) was “Metabolite_Notdetected” and the Drug metabolism (Plasma [16]) was “Metabolite_Notdetected”. For the same compound, the Drug metabolism (Plasma [17]) was “Metabolite_Notdetected”, the Drug metabolism (Plasma [18]) was “Metabolite_Notdetected” and the Drug metabolism [19] was 5.4 µM. The concentration [20] was 2.8 µM, the concentration [21] was 153 µM and the concentration [22] was 38 µM. For the same compound, the dose excreted at 24 h [23] was 20%, the dose excreted at 24 h [24] was 20% and the AUC(0-inf) [25] was 26.7 µM·h. It also gave an AUC (Cynomolgus monkey [26]) of 19.2 µM·h, a clearance [27] of 3.3 mL/min/kg and a concentration ([28]; in vivo, 24 h) of 15.7 µM. For the same compound, the concentration at 24 h ([28]; urine) was 16.3 µM, the AUC (Cynomolgus monkey [29]) was 83.9 µM·h and 37.3 µM·h and the concentration [30] was 120 µM and 47.8 µM. For the same compound, the half-life at 250 pmol/ml (CYP2C9 [31]) was 1.5 h, the t1/2 (Cytochrome P450 2C9 [32]) was > 2.42 h and the CLH (Cytochrome P450 2C9 [33]) was 0.04 µL/min/pmol and < 0.02 µL/min/pmol. It also gave a remaining at 1 h, 250 pmol/ml (CYP2C9 [34]) of 61.8%, a Stability (Cytochrome P450 2C9 [35]) of 74.9% and a remaining at 1 h, 250 pmol/ml (CYP2C9 [36]) of 110%. The Stability (Cytochrome P450 2C9 [37]) was 108.9% and the Drug metabolism (Cytochrome P450 2C9 [38]) was “Metabolite_Detected”.
